SMARCA2 activ: SMARCA2 (BRM) function activators, primary screen, cell-based, luminescence, high throughput | actives 1% (n = 370,000) | AID 652017, 2013 | MG213 cells, MMTV-luciferase reporter, dexamethasone, overnight | activation, % at 9.1 µM; in the data active = activation above about 7.8%;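 also: 0% = vehicle wells and 100% = reference activator wells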
MC4R antag cAMP: MC4R antagonists of cAMP signaling, primary screen, cell-based, TR-FRET, antagonist arm of biased-ligand search. Melanocortin receptor 4 (Homo sapiens), P32245. MC4R-expressing cells, MTII-stimulated cAMP, LANCE TR-FRET. inhibition, % at 6.5 µM. actives 0.48% (n = 360,000);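 active = inhibition above its plate's cutoff, the mean of tested wells on that plate plus 3 SD, cut at about 29% in these data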;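 also: 0% = Melanotan II alone and 100% = Melanotan II plus saturating MCL0020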
Target sequence (P32245 whole entry, looked up): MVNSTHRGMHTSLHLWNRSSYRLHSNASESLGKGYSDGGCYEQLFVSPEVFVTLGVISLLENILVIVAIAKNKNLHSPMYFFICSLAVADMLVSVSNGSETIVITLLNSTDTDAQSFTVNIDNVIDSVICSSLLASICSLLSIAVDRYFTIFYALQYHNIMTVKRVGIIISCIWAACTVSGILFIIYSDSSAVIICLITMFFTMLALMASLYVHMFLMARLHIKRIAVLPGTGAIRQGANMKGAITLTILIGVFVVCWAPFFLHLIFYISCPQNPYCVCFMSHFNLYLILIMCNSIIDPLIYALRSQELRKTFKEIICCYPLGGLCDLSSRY
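Material – human MC4R-expressing U2OS cells · Repeats – no replicates · Detection – TR-FRET with Eu-cAMP and labeled anti-cAMP, 671 nm · Times – compound 30 min, challenge 1 h, detection 1 h · Compound – single nominal compound dose of 6.5 µM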
F508del corr: F508del CFTR correction, initial screen, CFBE line, single point; CFBE cells, YFP halide quenching; stimulated with forskolin plus potentiator P3; % fluorescence drop versus neutral controls; activity (quench increase), % at 7.58 µM; actives 0.36% (n = 350,000);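 active = mean added fluorescence quench of at least 8% versus neutral control, with both replicates also reaching 8%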;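 also: cells transiently co-express mutant CFTR-F508del with the halide-sensitive YFP; corrector assay measuring rescue of mutant channel to the surface after 24 h compound exposure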
MC4R barr agon: MC4R agonists recruiting beta-arrestin, primary screen, cell-based, luminescence, agonist arm of biased-ligand search | Melanocortin receptor 4 (Homo sapiens), P32245 | U2OS MC4R beta-arrestin complementation; percent of melanotan II response, DMSO zero | activation, % at 8.9 µM | actives 0.98% (n = 360,000) | AID 540308, 2011;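 active = activation above a per-plate cutoff, the mean activation of sample wells on that plate plus 3 SD, cut at about 8% in these data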
SMARCA2 conf: SMARCA2 (BRM) function activators, confirmation, cell-based, luminescence, triplicate; shares compounds with SMARCA2 activ; actives 30% (n = 3,500); activation, % at 9.1 µM; AID 652260, 2013; MG213 cells, MMTV-luciferase with dexamethasone, overnight; MG213 cells expressing E1A, Rb sequestered; DMSO wells 0%, reference activator 100%;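 active = activation above its plate's cutoff, the mean activation of tested wells plus 3 SD, cut at about 7.9% in these data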
VP16 Luc act: GAL4-VP16 luciferase reporter activation, counter-screen for SMARCA2 (BRM) activator project, cell-based, pG5luc, luminescence, high throughput; shares compounds with SMARCA2 activ; HEK293 GAL4-VP16 pG5luc reporter; scaled: DMSO wells 0%, SAHA wells 100%; activation, % at 9.1 µM; actives 41% (n = 3,500); AID 686939, 2013;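 active = activation above the solvent-only control well mean plus 3 SD, averaged across control plates, cut at about 5.2% in these data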
Numbers without * were called inactive; / = no result given. The list is not random: actives were taken first. Their share in the collection is about 2.1%.

SMILES	SMARCA2 activ	MC4R antag cAMP	F508del corr	MC4R barr agon	SMARCA2 conf	VP16 Luc act
CCOc1ccccc1C(=O)N1CCC(n2nnc3cc(C(F)(F)F)ccc32)CC1	-2	5	/	-1	/	/
CCC1CCCCN1C(=O)COC(=O)CSc1ccc(C(N)=O)cc1[N+](=O)[O-] (configuration not stated)	-2	13	-2	0	/	/
CC(=O)Nc1nc2cc([N+](=O)[O-])ccc2s1	1	-4	2	-1	/	/
CCCN(CCC)CCCNC(=S)Nc1ccc2nc(N3CCN(CC)CC3)cc(C)c2c1	9.4*	5	-1	0	7	1
C[C@H](CO)N1C[C@H](C)[C@@H](CN(C)S(=O)(=O)c2cccs2)OCc2ccccc2-c2c(n(C)c3ccccc23)C1=O	/	/	-1	/	/	/
COc1ccc(C(=O)NCC(=O)N2CCN(c3ncccn3)CC2)cc1OC	8.0*	4	1	-2	4	-1
CC(=O)c1ccc(Nc2nc(C(N)Cc3ccc(C(F)(F)F)cc3)cs2)cc1 (configuration not stated)	-3	9	2	7	/	/
C=C(C)C1Cc2cc3ccc(=O)oc3cc2O1 (configuration not stated)	3	1	/	-3	/	/
CCOC(=O)Nc1ccc2c(C)cc(=O)oc2c1	11*	-2	/	0	2	8.7*
CCC(=O)Nc1cccc(NC(=S)NC(=O)c2cccs2)c1	11*	2	/	-1	4	9.4*
CNC(=S)N1N=C(c2ccc(C)cc2)CC1c1cc(OC)ccc1OC (configuration not stated)	-1	9	2	3	/	/
CCCN1C[C@@H](C)[C@H](OC)CN(C)C(=O)c2ccc(NC(=O)c3cccc(F)c3)cc2OC[C@@H]1C	/	/	0	/	/	/
CCOc1cccc(/C=C/c2ccc3cccc(O)c3n2)c1O	12*	9	4	-4	12*	18*
CC(/C=N/NC(=O)c1ccco1)=C\c1ccccc1	9.4*	3	-2	-1	11*	6.1*
CC(C)n1c(=S)[nH]c2scc(-c3cccs3)c2c1=O	-3	9	-1	-2	/	/
Cc1ccc(S(=O)(=O)/N=C(/c2ccccc2)N2CCOCC2)cc1	8.2*	14	4	4	-2	1
Clc1cccc(CN2CCc3c([nH]c4ccccc34)C2)c1	5	6	-2	0	/	/
O=C(c1ccncc1F)N1CCC(n2nnc3ncccc32)CC1	8.1*	/	/	/	0	-1
COCC#Cc1cnc2c(c1)C(=O)N([C@H](C)CO)C[C@H](C)[C@H](CN(C)C(C)=O)O2	/	/	-1	/	/	/
COc1ccc(C(=O)/C=C/c2ccccc2)c(O)c1	8.2*	6	0	2	4	2
CCCC(=O)Nc1ccc(-c2csc(NNC(C)=O)n2)cc1	12*	0	1	2	-2	2
O=C(O)c1cccc(-n2sc3ccccc3c2=O)c1	2	14	-5	-3	/	/
COc1ccc(C(=O)NNC(=O)c2ccc3ccccc3n2)cc1	15*	-4	0	-4	-14	4
CCC(=O)N1[C@@H]2c3cccc(=O)n3C[C@@H]2[C@@H](CO)[C@@H]1C(=O)NCc1ccccc1F	/	/	-2	/	/	/
N#Cc1c(NCCN)nc(-c2ccco2)c2c1CCCC2	9.7*	1	/	1	31*	0
SMILES	SMARCA2 activ	MC4R antag cAMP	F508del corr	MC4R barr agon	SMARCA2 conf	VP16 Luc act
CC(C)(C)CC(=O)O/N=C(\N)c1ccccn1	11*	2	/	1	8.8*	2
COc1ccc(C2=NN(C(=O)CN3CCOCC3)C(c3nc4ccccc4[nH]3)C2)cc1 (configuration not stated)	11*	9	-2	-3	7	7.6*
Cc1ccc(S(=O)(=O)Nc2ccc3c(c2)C(=O)N([C@@H](C)CO)C[C@H](C)[C@@H](CN(C)Cc2ccncc2)O3)cc1	/	/	-3	/	/	/
CCC(=O)N[C@@H]1C=C[C@H](CC(=O)OC)O[C@@H]1CO	/	/	0	/	/	/
O=c1oc2cc(Cl)ccc2n1CSc1nc2ccccc2s1	8.8*	-3	/	2	6	11*
CCN(CC)CCCNC(=O)c1cc2c(Cl)nc3ccccc3c2s1	18*	-3	/	5	23*	1
Cc1cccc(NC(=O)CN2C(=O)N/C(=C/c3ccc(C)o3)C2=O)c1	9.1*	1	/	-1	2	1
Cn1nnc(-c2ccc(OCc3ccccc3F)cc2)n1	11*	-4	/	-1	7	13*
C[C@H](NC(=O)C[C@@H]1CC[C@H](NC(=O)C2CC2)[C@H](CO)O1)c1ccccc1	/	/	-2	/	/	/
C/C(CC(=O)Nc1ccc(Cl)c(C(F)(F)F)c1)=N\NC(=O)c1cccc(O)c1	10*	2	/	-1	0	1
CCSc1ncnc2c1oc1ccccc12	-3	-2	/	0	/	/
COc1ccc(S(=O)(=O)N(C)C[C@@H]2Oc3c(NC(=O)C4CCOCC4)cccc3C(=O)N([C@@H](C)CO)C[C@H]2C)cc1	/	/	-1	/	/	/
Nc1ncnc2c1ncn2C1OC(CO)C(O)C1O (configuration not stated)	8.6*	1	2	0	5	0
O=C(COc1ccccc1)NCCSc1ccccc1	9.4*	4	/	-1	10*	7.7*
O=C1Nc2c(ccc(Cl)c2Cl)C(=O)C1(F)c1ccccc1 (configuration not stated)	8.3*	27	-3	-1	-3	0
Nc1ccc(/C=C/C(=O)c2cccs2)cc1	12*	-10	1	-1	9.1*	6.8*
COCCn1c(SCc2nc3ccccc3s2)nc2ccccc21	15*	3	0	-1	7	8.1*
CCC(=O)N1CC2(CCN(Cc3cccnc3)CC2)c2c(n(C)c3cc(OC)ccc23)[C@@H]1CO	/	/	-2	/	/	/
O=C(N/N=C/c1ccccc1O)c1ccc2c(c1)OCO2	-2	-3	5	0	/	/
Cc1ccc(C)c(OCCCNCc2ccccc2)c1	-4	17	0	7	/	/
